Experimental data: paper PMC3128788 (Nuclear medicine and biology, 2011)
Where “and” joins values, the source holds several entries; their conditions need not be identical. Equal entries are not always repeated. Marks after values point to notes of the source that are not given here.

What was measured:
[1] = target: human D3 dopamine receptors expressed in HEK 293 cells (Homo sapiens, UniProt P35462); test: Dopamine receptor filtration binding assay, [125I]-IABN competition, D3; conditions: for D3 (Ki): mean Ki ± S.E.M., [125I]-IABN, HEK 293 membranes, unit printed in b5 only
[2] = target: D2 dopamine receptors (transfected HEK cells) (Homo sapiens, UniProt P14416); test: Whole cell forskolin-dependent adenylyl cyclase inhibition assay, D2; format: cell-based; conditions: intrinsic activity
In short: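 Transfected HEK cells were prelabelled with 2,8-3H-adenine in serum-free medium for 75 min at 37 °C. They were then incubated with test compound in serum-free medium containing 0.1 mM 3-isobutyl-1-methylxanthine for 20 min at 37 °C. The reaction was stopped with a solution of 10% trichloroacetic acid and 1 mM cyclic AMP, and accumulated 3H-cyclic AMP was measured.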

[3] = target: D3 dopamine receptors (transfected HEK cells) (Homo sapiens, UniProt P35462); test: Whole cell forskolin-dependent adenylyl cyclase inhibition assay, D3; format: cell-based; conditions: for Functional classification at D3 dopamine receptors: compared to quinpirole; for %IA D3: intrinsic activity, compared to the full agonist quinpirole
[4] = test system: P-gp expressed in Madin-Darby canine kidney (MDCK)-MDR1 cells; conditions: efflux blocked with verapamil; cited from earlier work
[5] = format: in vivo, male Sprague Dawley rats
[6] = CycA […] mg/kg i.v. 30 min before tracer, 5 min post-injection
[7] = CycA […] mg/kg i.v. 30 min before tracer, 30 min post-injection
[8] = control rats, i.v., 5 min post-injection
[9] = control rats, i.v., 30 min post-injection
[10] = ratio of tracer uptake in CycA versus control group 30 min post injection

D2 dopamine receptors (transfected HEK cells), sequence (P14416 whole entry): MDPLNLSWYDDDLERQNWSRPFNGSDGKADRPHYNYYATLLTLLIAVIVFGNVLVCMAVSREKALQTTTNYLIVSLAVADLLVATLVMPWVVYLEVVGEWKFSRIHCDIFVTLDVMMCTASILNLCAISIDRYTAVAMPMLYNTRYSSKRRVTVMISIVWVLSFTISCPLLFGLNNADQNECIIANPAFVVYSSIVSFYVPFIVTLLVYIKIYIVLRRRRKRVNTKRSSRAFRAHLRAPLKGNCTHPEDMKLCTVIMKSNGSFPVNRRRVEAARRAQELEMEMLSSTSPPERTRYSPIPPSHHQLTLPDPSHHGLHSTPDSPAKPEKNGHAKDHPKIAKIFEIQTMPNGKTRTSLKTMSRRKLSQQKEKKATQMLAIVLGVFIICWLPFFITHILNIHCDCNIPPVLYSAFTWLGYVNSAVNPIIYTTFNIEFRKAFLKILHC
D3 dopamine receptors (transfected HEK cells), sequence (P35462 whole entry): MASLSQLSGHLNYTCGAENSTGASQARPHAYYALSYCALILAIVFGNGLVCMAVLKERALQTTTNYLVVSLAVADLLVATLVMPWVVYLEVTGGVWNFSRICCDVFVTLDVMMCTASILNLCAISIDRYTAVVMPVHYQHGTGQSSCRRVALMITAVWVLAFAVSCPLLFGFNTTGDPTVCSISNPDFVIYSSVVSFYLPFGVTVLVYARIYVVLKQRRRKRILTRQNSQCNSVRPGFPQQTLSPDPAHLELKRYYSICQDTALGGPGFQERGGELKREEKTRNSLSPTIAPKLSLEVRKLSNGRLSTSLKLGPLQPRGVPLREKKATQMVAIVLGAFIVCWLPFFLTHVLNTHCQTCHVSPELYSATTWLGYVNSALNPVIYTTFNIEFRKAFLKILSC
human D3 dopamine receptors expressed in HEK 293 cells, sequence (P35462 whole entry): as above

SMILES: COc1ccccc1N1CCN(CCCCNC(=O)c2ccc(N(C)C)cc2)CC1 [Compound 6, 4-(dimethylamino)-N-(4-(4-(2-methoxyphenyl)piperazin-1-yl)butyl)benzamide]
- D3 (Ki) [1]: subnanomolar
- %IA D2 [2]: 34 ± 3%
- Functional classification at D3 dopamine receptors [3]: weak partial agonist/antagonist

SMILES: COc1ccccc1N1CCN(CCCCNC(=O)c2ccc(CCF)cc2)CC1 [Compound 7, 4-(2-fluoroethyl)-N-(4-(4-(2-methoxyphenyl)piperazin-1-yl)butyl)benzamide]
- D3 (Ki) [1]: subnanomolar
- %IA D2 [2]: 35 ± 1%

SMILES: CN(C)c1ccc(C(=O)NCCCCN2CCN(c3ccccc3OCCF)CC2)cc1 [Compound 8, 4-(dimethylamino)-N-(4-(4-(2-(2-fluoroethoxy)phenyl)piperazin-1-yl)butyl)benzamide]
- D3 (Ki) [1]: subnanomolar
- D2:D3 selectivity ratio ([1]; selectivity for D3 versus D2 receptors): 23
- %IA D2 [2]: 66.3 ± 1%
- Functional classification at D3 dopamine receptors [3]: partial agonist
- %IA D3 [3]: 64.5 ± 8.3% and 64.5 ± 8%

SMILES: O=C(NCCCCN1CCN(c2ccccc2OCCF)CC1)c1ccc(-c2ccsc2)cc1 [Compound 9, N-(4-(4-(2-(2-fluoroethoxy)phenyl)piperazin-1-yl)butyl)-4-(thiophen-3-yl)benzamide]
- %IA D2 [2]: 29.3 ± 7.3%
- Functional classification at D3 dopamine receptors [3]: weak partial agonist
- %IA D3 [3]: 34.4 ± 1.7%

SMILES: O=C(NC/C=C/CN1CCN(c2cccc(Cl)c2Cl)CC1)c1ccc(-c2ccccn2)cc1 [PG 01037]
- Substrate for P-gp [4]: substrate for P-gp

SMILES: O=C(NCCCCN1CCN(c2ccccc2OCC[18F])CC1)c1ccc(-c2ccsc2)cc1 [[^18F]9, N-(4-(4-(2-(2-[^18F]fluoroethoxy)phenyl)piperazin-1-yl)butyl)-4-(thiophen-3-yl)benzamide]
- Blood %ID/gram, 5 min CycA [5, 6]: 0.098 ± 0.009 %ID/gram
- Bone %ID/gram, 5 min CycA [5, 6]: 0.162 ± 0.030 g %ID/gram
- Fat %ID/gram, 5 min CycA [5, 6]: 0.046 ± 0.028 %ID/gram
- Kidney %ID/gram, 5 min CycA [5, 6]: 1.913 ± 0.037 %ID/gram
- Liver %ID/gram, 5 min CycA [5, 6]: 1.478 ± 0.336 %ID/gram
- Lung %ID/gram, 5 min CycA [5, 6]: 3.356 ± 0.261 %ID/gram
- Muscle %ID/gram, 5 min CycA [5, 6]: 0.097 ± 0.0417 %ID/gram
- Total brain %ID/gram, 5 min CycA [5, 6]: 0.725 ± 0.022 %ID/gram
- Blood %ID/gram, 30 min CycA [5, 7]: 0.109 ± 0.019 %ID/gram
- Bone %ID/gram, 30 min CycA [5, 7]: 0.143 ± 0.016 %ID/gram
- Fat %ID/gram, 30 min CycA [5, 7]: 0.093 ± 0.017 %ID/gram
- Kidney %ID/gram, 30 min CycA [5, 7]: 1.397 ± 0.260 %ID/gram
- Liver %ID/gram, 30 min CycA [5, 7]: 1.039 ± 0.124 %ID/gram
- Lung %ID/gram, 30 min CycA [5, 7]: 1.063 ± 0.182 %ID/gram
- Muscle %ID/gram, 30 min CycA [5, 7]: 0.108 ± 0.014 %ID/gram
- Total brain %ID/gram, 30 min CycA [5, 7]: 0.504 ± 0.023 %ID/gram
- Blood %ID/gram, 5 min No Rx [5, 8]: 0.082 ± 0.027 %ID/gram
- Bone %ID/gram, 5 min No Rx [5, 8]: 0.253 ± 0.001 %ID/gram
- Fat %ID/gram, 5 min No Rx [5, 8]: 0.028 ± 0.003 %ID/gram
- Kidney %ID/gram, 5 min No Rx [5, 8]: 2.485 ± 0.608 %ID/gram
- Liver %ID/gram, 5 min No Rx [5, 8]: 1.430 ± 0.221 %ID/gram
- Lung %ID/gram, 5 min No Rx [5, 8]: 4.026 ± 1.177 %ID/gram
- Muscle %ID/gram, 5 min No Rx [5, 8]: 0.083 ± 0.009 %ID/gram
- Total brain %ID/gram, 5 min No Rx [5, 8]: 0.118 ± 0.001 %ID/gram
- Blood %ID/gram, 30 min No Rx [5, 9]: 0.104 ± 0.010 %ID/gram
- Bone %ID/gram, 30 min No Rx [5, 9]: 0.220 ± 0.0494 %ID/gram
- Fat %ID/gram, 30 min No Rx [5, 9]: 0.091 ± 0.0029 %ID/gram
- Kidney %ID/gram, 30 min No Rx [5, 9]: 1.363 ± 0.0359 %ID/gram
- Liver %ID/gram, 30 min No Rx [5, 9]: 1.162 ± 0.1400 %ID/gram
- Lung %ID/gram, 30 min No Rx [5, 9]: 1.313 ± 0.3574 %ID/gram
- Muscle %ID/gram, 30 min No Rx [5, 9]: 0.083 ± 0.0139 %ID/gram
- Total brain %ID/gram, 30 min No Rx [5, 9]: 0.095 ± 0.0208 %ID/gram
- Bone activity levels from 5 min to 30 min (metabolic defluorination) ([5]; normal rats): No accumulation
- Blood CycA:No Rx [5, 10]: 1.05
- Bone CycA:No Rx [5, 10]: 0.65
- Fat CycA:No Rx [5, 10]: 1.02
- Kidney CycA:No Rx [5, 10]: 1.03
- Liver CycA:No Rx [5, 10]: 0.89
- Lung CycA:No Rx [5, 10]: 0.81
- Muscle CycA:No Rx [5, 10]: 1.24
- Total brain CycA:No Rx [5, 10]: 5.33 ^h
